Results gathered from unrelated publications.
ABL1 F317I phosphorylated: Tyrosine-protein kinase ABL1, phosphorylated (ABL1, Homo sapiens, UniProt P00519, F317I)
ABL1 phosphorylated: Tyrosine-protein kinase ABL1, phosphorylated (ABL1, Homo sapiens, UniProt P00519)
ABL1 Q252H non-phosphorylated: Tyrosine-protein kinase ABL1, non-phosphorylated (ABL1, Homo sapiens, UniProt P00519, Q252H)
ABL1 H396P phosphorylated: Tyrosine-protein kinase ABL1, phosphorylated (ABL1, Homo sapiens, UniProt P00519, H396P)
ABL1 M351T phosphorylated: Tyrosine-protein kinase ABL1, phosphorylated (ABL1, Homo sapiens, UniProt P00519, M351T)
ABL1 E255K phosphorylated: Tyrosine-protein kinase ABL1, phosphorylated (ABL1, Homo sapiens, UniProt P00519, E255K)
ABL1 F317L phosphorylated: Tyrosine-protein kinase ABL1, phosphorylated (ABL1, Homo sapiens, UniProt P00519, F317L)
ABL1 T315I phosphorylated: Tyrosine-protein kinase ABL1, phosphorylated (ABL1, Homo sapiens, UniProt P00519, T315I)
ABL1 non-phosphorylated: Tyrosine-protein kinase ABL1, non-phosphorylated (ABL1, Homo sapiens, UniProt P00519)
ABL1 F317L: Tyrosine-protein kinase ABL1 (ABL1, Homo sapiens, UniProt P00519, F317L)
ABL1 F317L non-phosphorylated: Tyrosine-protein kinase ABL1, non-phosphorylated (ABL1, Homo sapiens, UniProt P00519, F317L)

O=C(c1ccc(Nc2ncc(Cl)c(-c3cc4ccccc4s3)n2)cc1)N1CCC(N2CCCC2)CC1  remaining binding (ABL1 F317I phosphorylated; binding; competition with immobilised ligand; 1 µM): 100%
C[C@@H]1CCN(c2nccc(-c3cnn4ncccc34)n2)C1  remaining binding (ABL1 phosphorylated; binding; 1 µM): 61%
CC(C)(O)c1cncc(-c2nc3ccc(F)cc3n2C2CC2)c1  remaining binding (ABL1 Q252H non-phosphorylated; cell-free assay; competition with immobilised ligand; 1 µM): 89%
O=C(NCCCN1CCOCC1)c1ccc(Nc2nccc(-c3cc4ccccc4s3)n2)cc1  remaining binding (Tyrosine-protein kinase ABL1, non-phosphorylated (ABL1, Homo sapiens, UniProt P00519, T315I); binding; competition with immobilised ligand; 1 µM): 19%
C[C@@H](c1ccc(-n2cnc3c(N)ncnc32)cc1)N1CCc2nn(C)c(Cc3ccccc3)c2C1=O  remaining binding (ABL1 H396P phosphorylated; binding; competition with immobilised ligand; 0.1 µM): 79%
CNC(=O)[C@@H]1CC[C@@H](n2c(-c3ccc4cnccc4c3)nc3ccc(C(=O)NCc4cccc(C(N)=O)c4)cc32)C1  remaining binding (ABL1 H396P phosphorylated; binding; competition with immobilised ligand; 1 µM): 100%
O=C(NCc1ncc(C(F)(F)F)cc1Cl)c1ccc2c(c1)C1(CCS(=O)(=O)CC1)[C@@H](C1CC1)N2S(=O)(=O)c1ccc(F)cc1  remaining binding (ABL1 M351T phosphorylated; cell-free assay; competition with immobilised ligand; 1 µM): 94%
COc1cnc(Nc2cccc(S(N)(=O)=O)c2)nc1N1CCN(c2ccccc2)C(=O)C1  remaining binding (ABL1 E255K phosphorylated; binding; competition with immobilised ligand; 1 µM): 86%
O=C(c1ccc(Nc2ncc(Cl)c(-c3ccc(Cl)s3)n2)cc1)N1CCC(N2CCCC2)CC1  remaining binding (Tyrosine-protein kinase ABL1, non-phosphorylated (ABL1, Homo sapiens, UniProt P00519, H396P); binding; competition with immobilised ligand; 1 µM): 0.35%
COc1ncc2cc3ccccc3nc2c1C#N  remaining binding (ABL1 F317L phosphorylated; cell-free assay; competition with immobilised ligand; 5 µM): 86%
N[C@@H]1CCN(c2nccc(-c3cnn4ncccc34)n2)C1  remaining binding (Tyrosine-protein kinase ABL1 (ABL1, Homo sapiens, UniProt P00519, Q252H); binding; 1 µM): 74%
O=C(c1ccc(Nc2nccc(-c3cc4ccccc4s3)n2)cc1)N1CCC(N2CCCC2)CC1  remaining binding (ABL1 E255K phosphorylated; binding; competition with immobilised ligand; 1 µM): 9.9%
Nc1ncc2c(n1)-c1c([nH]c3ccc(C#CC4CC4)cc13)CCCC2  remaining binding (ABL1 T315I phosphorylated; binding; competition with immobilised ligand; 1 µM): 97%
O=C(O)[C@H]1[C@H](Cn2nnc3ccccc3c2=O)CC[C@@H]1C(=O)c1ccc(OCCC2CCOCC2)cc1  remaining binding (ABL1 non-phosphorylated; cell-free assay; competition with immobilised ligand; 1 µM): 80%
F[C@@H]1CCN(c2nccc(-c3cnn4ncccc34)n2)C1  remaining binding (ABL1 F317L; binding; 1 µM): 100%
Cn1nc(C(F)(F)F)cc1-c1cnc(N2CCc3cc(S(=O)(=O)Nc4c(F)cc(Cl)cc4F)cc(N4CCCC4=O)c32)nc1  remaining binding (ABL1 T315I phosphorylated; cell-free assay; competition with immobilised ligand; 1 µM): 82%
O=C(NCCCN1CCOCC1)c1ccc(Nc2ncc(Cl)c(-c3ccc(Cl)s3)n2)cc1  remaining binding (Tyrosine-protein kinase ABL1, non-phosphorylated (ABL1, Homo sapiens, UniProt P00519, F317I); binding; competition with immobilised ligand; 1 µM): 100%
COc1cnc(Nc2cccc(S(N)(=O)=O)c2)nc1N1CCN(c2ccccc2)CC1  remaining binding (ABL1 non-phosphorylated; binding; competition with immobilised ligand; 1 µM): 70%
CCN1CCN(Cc2ccc(C(=O)Nc3ccc(C)c(Oc4ccc5c(c4)CC(=O)N5)c3)cc2C(F)(F)F)CC1  remaining binding (ABL1 F317I phosphorylated; binding; competition with immobilised ligand; 1 µM): 24%
Cc1cnc(Nc2ccc(C(=O)N3CCC(N4CCCC4)CC3)cc2)nc1-c1cc2ccccc2s1  remaining binding (ABL1 F317I phosphorylated; binding; competition with immobilised ligand; 1 µM): 57%
CN(CCCC(F)(F)F)c1nccc(-c2cnn3ncccc23)n1  remaining binding (ABL1 F317L; binding; 1 µM): 100%
COc1ccc2c(O[C@@H]3C[C@H]4C(=O)N[C@]5(C(=O)O)CC5/C=C\CCCCC[C@H](NC(=O)OC5CCCC5)C(=O)N4C3)cc(-c3csc(NC(=O)C(C)C)n3)nc2c1C (stereo partly shown)  remaining binding (ABL1 phosphorylated; cell-free assay; competition with immobilised ligand; 1 µM): 93%
COc1ccnn2ncc(-c3ccnc(N(C)C)n3)c12  remaining binding (Tyrosine-protein kinase ABL1 (ABL1, Homo sapiens, UniProt P00519, F317I); binding; 1 µM): 82%
CC(=O)N1CCC(c2ccc(C(=O)NC3=NCCN3)cc2C(F)(F)F)CC1  remaining binding (ABL1 F317L phosphorylated; cell-free assay; competition with immobilised ligand; 1 µM): 95%
CN(C)c1nccc(-c2cnn3ncccc23)n1  remaining binding (Tyrosine-protein kinase ABL1 (ABL1, Homo sapiens, UniProt P00519, T315I); binding; 1 µM): 80%
c1cncc(-c2cccc(Nc3nccc(NC4CCCCC4)n3)c2)c1  remaining binding (ABL1 F317L non-phosphorylated; binding; competition with immobilised ligand; 10 µM): 81%
O=C(Nc1c[nH]nc1C(=O)NC1CCNCC1)c1cc(F)cc(F)c1  remaining binding (ABL1 E255K phosphorylated; binding; competition with immobilised ligand; 1 µM): 100%
CO[C@H]1CC[C@H](CNc2ccc(S(=O)(=O)NC(=O)c3ccc(N4CCN(CC5=C(c6ccc(Cl)cc6)CC(C)(C)CC5)CC4)cc3Oc3cnc4[nH]ccc4c3)cc2[N+](=O)[O-])CC1  remaining binding (ABL1 Q252H non-phosphorylated; cell-free assay; competition with immobilised ligand; 1 µM): 81%
O=C(NCC1CCOCC1)c1n[nH]cc1NC(=O)c1c(F)cccc1F  remaining binding (ABL1 M351T phosphorylated; binding; competition with immobilised ligand; 1 µM): 91%
CN(C(=O)c1ccccc1)c1cc(N(C)c2ccc3c(c2)CCc2ccc(C(=O)NCCN4CCOCC4)cc2C3=O)ccc1F  remaining binding (ABL1 H396P phosphorylated; cell-free assay; competition with immobilised ligand; 1 µM): 100%
C=CC(=O)N1CCC(C(=O)NCC(=O)N2CCN(c3nc(-c4cnc(N)nc4C(F)F)nc(N4CCOCC4)n3)CC2)CC1  remaining binding (ABL1 F317L non-phosphorylated; binding; competition with immobilised ligand; 1 µM): 90%
